Measured values: ChEMBL document CHEMBL4411342, “Pyrrolomycins as antimicrobial agents. Microwave-assisted organic synthesis and insights into their antimicrobial mechanism of action” (Bioorg Med Chem, 2019)

Columns and labels:
Staphylococcus aureus [1] = experiment: Antibiofilm activity against Staphylococcus aureus ATCC 25923 after 24 hrs by crystal violet staining based assay; type: functional, organism-based; conditions: ATCC 25923, 24 h
How it was run: (§1)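 Overnight TSB + 2% w/v glucose cultures (37 °C, 24 h) diluted to 0.5 McFarland, inoculated into 96-well plates of TSB/2% glucose with compound (100 µg/mL screen, or 100–0.001 µM for IC50). Static 37 °C, 24 h; wells PBS-washed, 0.1% crystal violet 30 min, solubilized in 33% acetic acid, OD 540 nm. % inhibition vs growth control; duplicates, ≥3 independent experiments.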

Pseudomonas aeruginosa = experiment: Antibiofilm activity against Pseudomonas aeruginosa ATCC 15442 after 24 hrs by crystal violet staining based assay; type: functional, organism-based; conditions: ATCC 15442, 24 h; how it was run: as §1
Sortase A = molecular target: T1, Sortase A (Staphylococcus aureus, UniProt Q9S446); experiment: Inhibition of Staphylococcus aureus SrtA using dabcyl-QALPETGEE-edans as substrate preincubated for 1 hr followed by substrate addition and measured at 1 min interval for 1 hr by fluorescence assay
T1 sequence (Q9S446 whole entry): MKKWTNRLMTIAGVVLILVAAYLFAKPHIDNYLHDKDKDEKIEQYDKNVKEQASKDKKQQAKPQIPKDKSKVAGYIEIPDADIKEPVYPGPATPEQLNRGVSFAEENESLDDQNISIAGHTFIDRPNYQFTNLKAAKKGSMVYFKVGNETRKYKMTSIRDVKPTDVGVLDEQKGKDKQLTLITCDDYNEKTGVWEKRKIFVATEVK
How it was run: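 Recombinant S. aureus SrtA (10 µM) preincubated 1 h at 37 °C in 50 mM Tris-HCl, 5 mM CaCl2, 150 mM NaCl, pH 7.5 with increasing inhibitor levels; FRET peptide added to 50 µM final. Cleavage fluorescence read at ex 350/em 495 nm; progress curves used for IC50. Stocks 10 mM in DMSO; berberine chloride positive control, enzyme-free substrate negative control.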

Staphylococcus aureus [2] = experiment: Inhibition of Staphylococcus aureus AtlA assessed as reduction in biofilm formation at 1 uM measured after 24 hrs
How it was run: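 S. aureus overnight culture (TSB + 2% glucose, 37 °C, 200 rpm) inoculated 1:100 into TSB/2% glucose containing 1 µM compound (from DMSO stock) in 24-well plates. Static incubation at 37 °C for 24 h. Biofilm inhibition is expressed relative to untreated cultures. Untreated and 0.1% DMSO controls. Triplicate cultivations.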

Staphylococcus aureus [3] = experiment: Inhibition of Staphylococcus aureus AtlA assessed as reduction in enzyme activity at 1 uM measured after 24 hrs y methylene blue staining based zymography relative to control
How it was run: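 Spent medium from 24 h static S. aureus cultures (1 µM compound; untreated and 0.1% DMSO controls) was centrifuged, and the supernatant was lyophilized and resuspended in Tris-HCl pH 7.4. Proteins were run on 12% SDS-PAGE containing 1 mg/mL Micrococcus lysodeikticus cells. The gel was renatured (Triton X-100 buffer, 37 °C, 16–48 h) and stained with 0.1% methylene blue. Clear bands were quantified by densitometry as lysozyme µg equivalents, in triplicate.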

For O=C(c1cc(Cl)cc(Cl)c1O)c1[nH]c(Br)c(Br)c1Br, the IC50 (Staphylococcus aureus [1]) was 20300 nM, the IC50 (Pseudomonas aeruginosa) was 106 µM and the IC50 (Sortase A) was 130 µM.

O=C(c1cc(Br)cc(Br)c1O)c1[nH]c(Br)c(Br)c1Br was tested, and the IC50 (Staphylococcus aureus [1]) was 3.4 nM, the IC50 (Pseudomonas aeruginosa) was 74.8 µM and the inhibition (Staphylococcus aureus [2]) was under 80%. It also gave a fold change (FC) (Staphylococcus aureus [3]) of 2 and an IC50 (Sortase A) of 140 µM.

O=C(c1cc(Cl)cc(Cl)c1O)c1[nH]c(Cl)c(Cl)c1Br showed an IC50 (Staphylococcus aureus [1]) of 100 nM, an IC50 (Pseudomonas aeruginosa) of 170 µM and an IC50 (Sortase A) of 130 µM.

In the case of O=C(c1cc(Cl)cc(Cl)c1O)c1[nH]c(Cl)c(Br)c1Cl, the IC50 (Staphylococcus aureus [1]) is reported as 24.7 nM, the IC50 (Pseudomonas aeruginosa) is reported as 18.6 µM and the IC50 (Sortase A) is reported as 160 µM.

In the case of O=C(c1cc(Cl)c(Cl)[nH]1)c1cc(Cl)cc(Cl)c1O, the IC50 (Staphylococcus aureus [1]) is reported as 920 nM, the IC50 (Pseudomonas aeruginosa) is reported as 236 µM and the IC50 (Sortase A) is reported as 300 µM.

With O=C(c1cc(Br)ccc1O)c1[nH]c(Br)c(Cl)c1Br the IC50 (Staphylococcus aureus [1]) was 8.7 nM, the IC50 (Pseudomonas aeruginosa) was 78.9 µM and the inhibition (Staphylococcus aureus [2]) was under 80%. The fold change (FC) (Staphylococcus aureus [3]) was 2 and the IC50 (Sortase A) was 250 µM.
